ChEMBL document CHEMBL1212734, “In vitro pharmacodynamics of levofloxacin and other aerosolized antibiotics under multiple conditions relevant to chronic pulmonary infection in cystic fibrosis” (2010)
Converted amounts (≈) assume the structure as drawn.

Columns and labels:
Type in all cases: functional
Pseudomonas aeruginosa [1] = test: Antibacterial activity against Pseudomonas aeruginosa by broth dilution method
In short: (§1)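 Broth microdilution MIC per CLSI reference method; twofold serial dilutions in cation-adjusted Mueller-Hinton broth. […] Endpoint read by OD600 and confirmed visually.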

Burkholderia cepacia = test: Antibacterial activity against Burkholderia cepacia clinical isolates by broth dilution method
[2] = test system: Stenotrophomonas maltophilia; test: Antibacterial activity against Stenotrophomonas maltophilia by broth dilution method
[3] = test system: Achromobacter xylosoxidans; test: Antibacterial activity against Alcaligenes xylosoxidans by broth dilution method
Staphylococcus aureus [4] = test: Antibacterial activity against methicillin-resistant Staphylococcus aureus by broth dilution method; in short: as §1
Staphylococcus aureus [5] = test: Antibacterial activity against methicillin-sensitive Staphylococcus aureus by broth dilution method
Pseudomonas aeruginosa [6] = test: Antibacterial activity against Pseudomonas aeruginosa PA1054 assessed as inhibition of biofilm formation by microtiter plate reader assay
In short: (§2)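 Biofilms of cystic fibrosis P. aeruginosa isolates were grown and tested by a previously described method. The endpoint was the biofilm inhibitory concentration, the drug level that prevents biofilm cell growth, compared against planktonic broth-microdilution MICs.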

Pseudomonas aeruginosa [7] = test: Antibacterial activity against Pseudomonas aeruginosa PA1042 assessed as inhibition of biofilm formation by microtiter plate reader assay; in short: as §2
Pseudomonas aeruginosa [8] = test: Antibacterial activity against Pseudomonas aeruginosa PA5063 assessed as inhibition of biofilm formation by microtiter plate reader assay; in short: as §2
Pseudomonas aeruginosa [9] = test: Antibacterial activity against Pseudomonas aeruginosa PA1054 by broth dilution method; in short: as §1
Pseudomonas aeruginosa [10] = test: Antibacterial activity against Pseudomonas aeruginosa PA1042 by broth dilution method; in short: as §1
Pseudomonas aeruginosa [11] = test: Antibacterial activity against Pseudomonas aeruginosa PA5063 by broth dilution method; in short: as §1
Pseudomonas aeruginosa [12] = test: Antibacterial activity against Pseudomonas aeruginosa ATCC 27853 by broth dilution method; in short: as §1
Pseudomonas aeruginosa [13] = test: Antibacterial activity against Pseudomonas aeruginosa PA5043 by broth dilution method; in short: as §1
Pseudomonas aeruginosa [14] = test: Antibacterial activity against Pseudomonas aeruginosa PA5043 assessed as inhibition of biofilm formation by microtiter plate reader assay; in short: as §2
Pseudomonas aeruginosa [15] = test: Antibacterial activity against Pseudomonas aeruginosa ATCC 27853 assessed as inhibition of biofilm formation by microtiter plate reader assay

SMILES	MIC50 (Pseudomonas aeruginosa [1]) [µg/mL]	MIC90 (Pseudomonas aeruginosa [1]) [µg/mL]	MIC50 [2] [µg/mL]	MIC90 [2] [µg/mL]	MIC50 [3] [µg/mL]	MIC90 [3] [µg/mL]	MIC50 (Staphylococcus aureus [4]) [µg/mL]	MIC90 (Staphylococcus aureus [4]) [µg/mL]	MIC50 (Staphylococcus aureus [5]) [µg/mL]	MIC90 (Staphylococcus aureus [5]) [µg/mL]	also measured
NCC[C@H](O)C(=O)N[C@@H]1C[C@H](N)[C@@H](O[C@H]2O[C@H](CN)[C@@H](O)[C@H](O)[C@H]2O)[C@H](O)[C@H]1O[C@H]1O[C@H](CO)[C@@H](O)[C@H](N)[C@H]1O [AMIKACIN]	16 (≈ 27.3 µM)	> 128	128 (≈ 219 µM)	> 128	> 128	> 128	8 (≈ 13.7 µM)	16 (≈ 27.3 µM)	1 (≈ 1.71 µM)	4 (≈ 6.83 µM)	MIC50 (Burkholderia cepacia): 128 µg/mL (≈ 219 µM); MIC90 (Burkholderia cepacia): > 128 µg/mL; BBC (Pseudomonas aeruginosa [6]): 4 µg/mL; MIC (Pseudomonas aeruginosa [6]; Pseudomonas aeruginosa, PA1054): 1 µg/mL (≈ 1.71 µM); BBC (Pseudomonas aeruginosa [7]): 8 µg/mL; BBC (Pseudomonas aeruginosa [8]): 16 µg/mL; MIC (Pseudomonas aeruginosa [9]): 1 µg/mL (≈ 1.71 µM); MIC (Pseudomonas aeruginosa [10]): 4 µg/mL (≈ 6.83 µM); MIC (Pseudomonas aeruginosa [11]): 2 µg/mL (≈ 3.42 µM); MIC (Pseudomonas aeruginosa [12]): 2 µg/mL (≈ 3.42 µM); MIC (Pseudomonas aeruginosa [13]): 64 µg/mL (≈ 109 µM); BBC (Pseudomonas aeruginosa [14]): 64 µg/mL; BBC (Pseudomonas aeruginosa [15]): 8 µg/mL
O=C(O)c1cn(C2CC2)c2cc(N3CCNCC3)c(F)cc2c1=O [CIPROFLOXACIN]	1 (≈ 3.02 µM)	8 (≈ 24.1 µM)	4 (≈ 12.1 µM)	16 (≈ 48.3 µM)	4 (≈ 12.1 µM)	16 (≈ 48.3 µM)	16 (≈ 48.3 µM)	> 32	0.125 (≈ 0.377 µM)	0.5 (≈ 1.51 µM)	–
